In ChEMBL document CHEMBL1777776, “Identification of 2-mercaptohexanoic acids as dual inhibitors of 5-lipoxygenase and microsomal prostaglandin E₂ synthase-1” (Bioorg Med Chem, 2011):
Calls of active or inactive are those of the source. No cut-off for these calls is given here.

How the values were obtained:
Prostaglandin E synthase = target: T1, Prostaglandin E synthase (Homo sapiens, UniProt O14684); experiment: Inhibition of mPGES-1 in human IL-1beta-stimulated A549 cell microsomes assessed as reduction of PGE2 formation from PGH2 after 15 mins; design: species or system Microsome
T1 sequence (O14684 whole entry): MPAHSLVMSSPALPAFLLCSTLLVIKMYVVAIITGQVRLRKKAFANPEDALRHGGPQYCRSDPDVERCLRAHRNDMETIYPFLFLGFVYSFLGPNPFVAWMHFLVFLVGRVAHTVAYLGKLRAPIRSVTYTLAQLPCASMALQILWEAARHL
Method in brief: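 Microsomes from A549 cells stimulated 72 h with IL-1β (1 ng/ml), diluted to 50 µg/ml in 0.1 M potassium phosphate pH 7.4 with 2.5 mM glutathione. Preincubated with compound (1% DMSO final) 15 min at 4 °C. Reaction started with 20 µM PGH₂, run 1 min at 4 °C, stopped with FeCl₂/citric acid containing 11β-PGE₂; PGE₂ quantified. Mean of n = 3–5.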

[1] = target: T2, Polyunsaturated fatty acid 5-lipoxygenase (Homo sapiens, UniProt P09917); experiment: Inhibition of human recombinant 5-lipoxygenase expressed in Escherichia coli BL21 assessed as enzyme product formation using arachidonic acid as substrate after 10 mins by RP-HPLC analysis
T2 sequence (P09917 whole entry): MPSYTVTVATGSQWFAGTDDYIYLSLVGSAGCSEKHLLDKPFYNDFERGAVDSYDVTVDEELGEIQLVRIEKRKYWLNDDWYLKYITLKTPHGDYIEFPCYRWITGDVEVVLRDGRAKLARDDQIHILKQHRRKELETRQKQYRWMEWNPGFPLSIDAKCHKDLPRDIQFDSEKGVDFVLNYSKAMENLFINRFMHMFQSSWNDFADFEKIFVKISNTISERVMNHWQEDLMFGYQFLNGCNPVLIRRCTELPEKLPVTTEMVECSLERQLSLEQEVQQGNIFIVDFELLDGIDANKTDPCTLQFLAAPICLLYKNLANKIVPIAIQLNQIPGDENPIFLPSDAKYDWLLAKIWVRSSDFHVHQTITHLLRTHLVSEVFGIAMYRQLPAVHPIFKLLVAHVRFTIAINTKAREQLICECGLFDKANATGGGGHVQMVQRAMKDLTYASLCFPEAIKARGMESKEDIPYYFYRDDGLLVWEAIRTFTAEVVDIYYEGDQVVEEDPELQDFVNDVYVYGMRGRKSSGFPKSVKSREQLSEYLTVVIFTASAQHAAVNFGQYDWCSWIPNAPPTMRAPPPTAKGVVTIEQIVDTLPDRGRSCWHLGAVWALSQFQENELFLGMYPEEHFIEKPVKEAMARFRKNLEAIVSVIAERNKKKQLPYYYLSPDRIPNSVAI
Method in brief: (§1)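 Human 5-LO expressed in E. coli BL21 (pT3-5LO), affinity-purified and used at once. 0.5 µg enzyme in 1 ml PBS/EDTA with 1 mM ATP preincubated with compound 5–10 min at 4 °C, then warmed 30 s at 37 °C. Reaction started with 2 mM CaCl₂ and AA (routinely 20 µM), with or without 1 µM 13(S)-HpODE. Run 10 min at 37 °C, stopped with ice-cold methanol, products analysed by HPLC. Washout: 10-fold dilution (10 to 1 µM).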

A549 = experiment: Cytotoxicity against human A549 cells assessed as cell viability at 10 uM after 16 hrs by MTT assay; assay type: cell-based; settings: a549, 5 h, in the assay text read “5 hrs” for “16 hrs”
Method in brief: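 A549 cells plated at 4 × 10⁴ cells per well, incubated 16 h at 37 °C, 5% CO₂, then exposed to 10 µM compound or DMSO (≤0.3% final) for 5 h. MTT added for 4 h, formazan solubilized with SDS in 20 mM HCl, absorbance at 595 nm read relative to vehicle-treated cells.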

[2] = target: T3, Prostaglandin G/H synthase 2 (Homo sapiens) (UniProt P35354); experiment: Inhibition of human recombinant COX2 assessed as residual activity at 10 uM after 5 mins
T3 sequence (whole entry): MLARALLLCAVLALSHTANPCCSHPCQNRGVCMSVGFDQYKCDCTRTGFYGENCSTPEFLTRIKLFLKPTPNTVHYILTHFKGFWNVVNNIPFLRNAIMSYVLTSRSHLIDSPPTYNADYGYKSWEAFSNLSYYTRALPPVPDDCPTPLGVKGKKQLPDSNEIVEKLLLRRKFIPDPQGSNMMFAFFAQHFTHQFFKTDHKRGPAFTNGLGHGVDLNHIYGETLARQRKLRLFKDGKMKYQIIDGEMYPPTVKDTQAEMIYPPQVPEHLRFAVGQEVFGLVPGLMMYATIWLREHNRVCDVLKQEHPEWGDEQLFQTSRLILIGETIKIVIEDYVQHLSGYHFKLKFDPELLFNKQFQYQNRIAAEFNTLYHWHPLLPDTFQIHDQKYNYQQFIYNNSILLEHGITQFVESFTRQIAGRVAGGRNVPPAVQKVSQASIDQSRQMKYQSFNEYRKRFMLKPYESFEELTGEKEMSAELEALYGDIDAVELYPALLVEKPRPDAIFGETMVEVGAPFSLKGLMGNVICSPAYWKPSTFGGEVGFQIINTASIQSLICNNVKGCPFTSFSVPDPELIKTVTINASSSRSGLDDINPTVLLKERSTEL
Method in brief: (§2)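 Ovine COX-1 (50 units) or human recombinant COX-2 (20 units) in 1 ml 100 mM Tris pH 8 with 5 mM glutathione, 5 µM haemoglobin and 100 µM EDTA. Preincubated with 10 µM compound 5 min at 4 °C, warmed 60 s at 37 °C. Started with AA (5 µM for COX-1, 2 µM for COX-2), run 5 min at 37 °C. 12-HHT extracted and analysed by HPLC. n = 3.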

[3] = target: T4, Prostaglandin G/H synthase 1 (Ovis aries) (UniProt P05979); experiment: Inhibition of ovine COX1 assessed as residual activity at 10 uM after 5 mins; method in brief: as §2
T4 sequence (whole entry): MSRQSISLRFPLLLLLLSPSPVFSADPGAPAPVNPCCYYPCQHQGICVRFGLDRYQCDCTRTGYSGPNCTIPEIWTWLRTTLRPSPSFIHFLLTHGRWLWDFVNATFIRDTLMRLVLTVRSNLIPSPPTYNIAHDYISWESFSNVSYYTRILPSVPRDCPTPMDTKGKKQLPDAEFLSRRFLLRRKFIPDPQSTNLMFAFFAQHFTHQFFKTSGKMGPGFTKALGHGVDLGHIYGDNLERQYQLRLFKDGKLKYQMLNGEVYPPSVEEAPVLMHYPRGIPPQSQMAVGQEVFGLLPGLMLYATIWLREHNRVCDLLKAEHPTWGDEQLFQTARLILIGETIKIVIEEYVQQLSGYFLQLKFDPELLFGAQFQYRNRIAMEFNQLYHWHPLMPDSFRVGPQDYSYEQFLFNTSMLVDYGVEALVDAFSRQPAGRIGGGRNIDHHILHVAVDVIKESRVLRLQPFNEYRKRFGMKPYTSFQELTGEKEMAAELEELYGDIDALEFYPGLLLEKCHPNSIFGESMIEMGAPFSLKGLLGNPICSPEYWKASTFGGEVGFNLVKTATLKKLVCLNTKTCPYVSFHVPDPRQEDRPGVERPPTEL

[4] = target: T2, Polyunsaturated fatty acid 5-lipoxygenase; experiment: Inhibition of 5-lipoxygenase in A23187-stimulated human PMNL assessed as enzyme product formation preincubated 15 mins by RP-HPLC analysis in presence of exogenous arachidonic acid
Method in brief: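 Freshly isolated human PMNL (5 × 10⁶/ml PGC buffer: PBS pH 7.4, 1 mg/ml glucose, 1 mM CaCl₂) preincubated with compound 15 min at 37 °C. Stimulated with 2.5 µM A23187 plus exogenous AA for 10 min at 37 °C. Stopped with methanol, PGB₁ added as internal standard, lipoxygenase products analysed by HPLC. Mean of n = 3–5.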

[5] = target: T5, Polyunsaturated fatty acid 5-lipoxygenase (Homo sapiens) (UniProt P09917); experiment: Inhibition of human recombinant 5-lipoxygenase expressed in Escherichia coli BL21 assessed as enzyme product formation using arachidonic acid as substrate at 1 uM after 10 mins by RP-HPLC analysis; method in brief: as §1
T5 sequence (whole entry): T2 sequence (P09917 whole entry)

Row | SMILES | IC50 (Prostaglandin E synthase) [nM] | IC50 [1] [µM] | Activity (A549) | inhibition [2] | inhibition [3] | IC50 [4] [nM] | inhibition [5]
1 | CCCCC(Sc1ccc(OCCCOc2cccc3c2CCCC3)cc1)C(=O)O (configuration not stated) | 2200 | 4.5 | Non-toxic | inactive | inactive | 1400 | 
2 | CC(C)c1ccc2c(c1)c(SC(C)(C)C)c(CC(C)(C)C(=O)O)n2Cc1ccc(Cl)cc1 |  |  |  |  |  |  | inactive
